Measurements reported in ChEMBL document CHEMBL3992557, “Synthesis and biological evaluation of novel N3-substituted dihydropyrimidine derivatives as T-type calcium channel blockers and their efficacy as analgesics in mouse models of inflammatory pain” (Bioorg Med Chem, 2017).
pIC50: −log10 of the molar value. Calls of active or inactive are those of the source.

How the values were obtained:
[1] = target: T1, Voltage-dependent T-type calcium channel subunit alpha-1H (Homo sapiens, UniProt O95180); assay: Inhibition of GFP-fused Cav3.2-alpha1 (unknown origin) expressed in human tsA-201 cells at 10 uM at holding potential of -110 mV by whole cell patch clamp method relative to control; assay type: cell-based
Procedure, shortened: (§1)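 HEK tsA-201 cells transfected by calcium phosphate with channel DNA plus GFP marker, moved to 30°C at 16-18 h, recorded two days later. Whole-cell patch clamp used Ba2+ (20 mM) external solution, pH 7.4, with CsCl-based internal solution. Recordings were P/4 leak-subtracted, 10 kHz sampling. Compound at 10 µM, DMSO ≤0.1% final, reported as % current inhibition. Cav2.2 n=3.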

[2] = target: Cav1.2 (voltage-dependent L-type calcium channel subunit alpha-1C) (Rattus norvegicus, UniProt P22002); assay: (§2) Inhibition of GFP-fused rat Cav1.2 expressed in human tsA-201 cells co-expressing Cavbeta1b/Cavalpha2delta1 assessed as tonic block at 10 uM at holding potential of -90 mV by whole cell patch clamp method relative to control; assay type: cell-based
Procedure, shortened: (§3)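 tsA-201 cells were co-transfected with rat Cav1.2 plus Cavβ1b and Cavα2δ1 (5 µg each) and a GFP marker, then kept 2 days (30°C after 16-18 h). Whole-cell patch clamp used 20 mM BaCl2 bath, P/4 leak correction, 10 kHz sampling. Tonic resting-state block at 10 µM was given as % current inhibition. Final DMSO ≤0.1%.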

[3] = target: Voltage-dependent L-type calcium channel subunit alpha-1C (Rattus norvegicus, UniProt P22002); assay: as §2; assay type: cell-based; details: 10 µM; procedure, shortened: as §3
Mus musculus [4] = assay: Analgesic activity in CFA-induced mechanical hyperalgesia C57BL/6J mouse model assessed as mechanical paw withdrawal threshold at 1 ug/10 uL administered intrathecally 2 days after CFA injection measured at 20 to 150 mins post dose; assay type: functional
Procedure, shortened: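 C57BL/6J male mice, 7-9 weeks; 30 µl CFA injected into right hind paw; 2 days later single intrathecal dose with vehicle 1% DMSO in PBS. Paw withdrawal threshold measured blinded by digital plantar aesthesiometer at 0, 20, 45, 90 and 150 min after dosing, after ≥1 h habituation. Each paw stimulated three times. n=6 per group; mean ± S.E.M, two-way ANOVA with Bonferroni test.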

Mus musculus [5] = assay: Analgesic activity in formalin-induced nociception C57BL/6J mouse model assessed as reduction in time spent licking and biting formalin injected paw per 10 uL administered intrathecally 20 mins prior to formalin injection measured up to 30 mins post formalin injection; assay type: functional
Procedure, shortened: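 Adult male C57BL/6J mice (7-9 weeks). Intrathecal pretreatment at 0.3, 1 and 3 µg in 10 µl, or vehicle (1% DMSO in PBS, 10 µl). After 20 min, 20 µl of 1.25% formalin injected intraplantar into right hind paw.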

[6] = target: T1, Voltage-dependent T-type calcium channel subunit alpha-1H; assay: Inhibition of GFP-fused Cav3.2-alpha1 (unknown origin) expressed in human tsA-201 cells assessed as half activation potential at 1 uM at holding potential of -110 mV by whole cell patch clamp method (reference value: -30.84 +/- 0.46 mV); assay type: cell-based
[7] = target: T1, Voltage-dependent T-type calcium channel subunit alpha-1H; assay: Inhibition of GFP-fused Cav3.2-alpha1 (unknown origin) expressed in human tsA-201 cells assessed as time required to reach steady state inhibition at 1 uM at holding potential of -110 mV by whole cell patch clamp method; assay type: cell-based
[8] = target: Voltage-dependent N-type calcium channel subunit alpha-1B (Homo sapiens) (UniProt Q00975); assay: Inhibition of GFP-fused Cav2.2 (unknown origin) expressed in human tsA-201 cells assessed as at 10 uM by whole cell patch clamp method relative to control; assay type: cell-based; procedure, shortened: as §1
[9] = target: T1, Voltage-dependent T-type calcium channel subunit alpha-1H; assay: Inhibition of GFP-fused Cav3.2-alpha1 (unknown origin) expressed in human tsA-201 cells at holding potential of -110 mV by whole cell patch clamp method; assay type: cell-based
Procedure, shortened: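 tsA-201 cells transiently expressing Cav3.2 α1 plus GFP were recorded by whole-cell patch clamp with 20 mM Ba2+ as charge carrier and P/4 leak subtraction. A dose-response curve was fitted to give IC50, n=3 cells per dose. Final DMSO ≤0.1%.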

[10] = target: T1, Voltage-dependent T-type calcium channel subunit alpha-1H; assay: Inhibition of GFP-fused Cav3.2-alpha1 (unknown origin) expressed in human tsA-201 cells assessed as half inactivation potential for steady state inactivation curve at 1 uM at holding potential of -110 mV by whole cell patch clamp method (reference value: -46.27 +/- 0.57 mV); assay type: cell-based
[11] = target: T1, Voltage-dependent T-type calcium channel subunit alpha-1H; assay: Inhibition of GFP-fused Cav3.2-alpha1 (unknown origin) expressed in human tsA-201 cells assessed as half inactivation potential for steady state inactivation curve at 3 uM at holding potential of -110 mV by whole cell patch clamp method (reference value: -47.6 +/- 0.87 mV); assay type: cell-based
Mus musculus [12] = assay: Analgesic activity in CFA-induced mechanical hyperalgesia C57BL/6J mouse model assessed as mechanical paw withdrawal threshold at 3 ug/10 uL administered intrathecally 2 days after CFA injection measured at 90 to 150 mins post dose; assay type: functional
Procedure, shortened: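 Adult male C57BL/6J mice (7-9 weeks). Right hind paw given 30 µl CFA intraplantar; 2 days later dosed intrathecally at 3 µg/10 µl, vehicle 1% DMSO in PBS. Thresholds read blinded with digital plantar aesthesiometer at 0, 20, 45, 90 and 150 min, each paw tested three times. n=6 mice per group, mean ± S.E.M, two-way ANOVA with Bonferroni post-hoc.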

[13] = target: T1, Voltage-dependent T-type calcium channel subunit alpha-1H; assay: Inhibition of GFP-fused Cav3.2-alpha1 (unknown origin) expressed in human tsA-201 cells assessed as time required to reach steady state inhibition at 3 uM at holding potential of -110 mV by whole cell patch clamp method; assay type: cell-based
[14] = target: T1, Voltage-dependent T-type calcium channel subunit alpha-1H; assay: Inhibition of GFP-fused Cav3.2-alpha1 (unknown origin) expressed in human tsA-201 cells assessed as half activation potential at 3 uM at holding potential of -110 mV by whole cell patch clamp method (reference value: -32.07 +/- 0.8 mV); assay type: cell-based

T1 sequence (O95180 whole entry, the tested form may be a part): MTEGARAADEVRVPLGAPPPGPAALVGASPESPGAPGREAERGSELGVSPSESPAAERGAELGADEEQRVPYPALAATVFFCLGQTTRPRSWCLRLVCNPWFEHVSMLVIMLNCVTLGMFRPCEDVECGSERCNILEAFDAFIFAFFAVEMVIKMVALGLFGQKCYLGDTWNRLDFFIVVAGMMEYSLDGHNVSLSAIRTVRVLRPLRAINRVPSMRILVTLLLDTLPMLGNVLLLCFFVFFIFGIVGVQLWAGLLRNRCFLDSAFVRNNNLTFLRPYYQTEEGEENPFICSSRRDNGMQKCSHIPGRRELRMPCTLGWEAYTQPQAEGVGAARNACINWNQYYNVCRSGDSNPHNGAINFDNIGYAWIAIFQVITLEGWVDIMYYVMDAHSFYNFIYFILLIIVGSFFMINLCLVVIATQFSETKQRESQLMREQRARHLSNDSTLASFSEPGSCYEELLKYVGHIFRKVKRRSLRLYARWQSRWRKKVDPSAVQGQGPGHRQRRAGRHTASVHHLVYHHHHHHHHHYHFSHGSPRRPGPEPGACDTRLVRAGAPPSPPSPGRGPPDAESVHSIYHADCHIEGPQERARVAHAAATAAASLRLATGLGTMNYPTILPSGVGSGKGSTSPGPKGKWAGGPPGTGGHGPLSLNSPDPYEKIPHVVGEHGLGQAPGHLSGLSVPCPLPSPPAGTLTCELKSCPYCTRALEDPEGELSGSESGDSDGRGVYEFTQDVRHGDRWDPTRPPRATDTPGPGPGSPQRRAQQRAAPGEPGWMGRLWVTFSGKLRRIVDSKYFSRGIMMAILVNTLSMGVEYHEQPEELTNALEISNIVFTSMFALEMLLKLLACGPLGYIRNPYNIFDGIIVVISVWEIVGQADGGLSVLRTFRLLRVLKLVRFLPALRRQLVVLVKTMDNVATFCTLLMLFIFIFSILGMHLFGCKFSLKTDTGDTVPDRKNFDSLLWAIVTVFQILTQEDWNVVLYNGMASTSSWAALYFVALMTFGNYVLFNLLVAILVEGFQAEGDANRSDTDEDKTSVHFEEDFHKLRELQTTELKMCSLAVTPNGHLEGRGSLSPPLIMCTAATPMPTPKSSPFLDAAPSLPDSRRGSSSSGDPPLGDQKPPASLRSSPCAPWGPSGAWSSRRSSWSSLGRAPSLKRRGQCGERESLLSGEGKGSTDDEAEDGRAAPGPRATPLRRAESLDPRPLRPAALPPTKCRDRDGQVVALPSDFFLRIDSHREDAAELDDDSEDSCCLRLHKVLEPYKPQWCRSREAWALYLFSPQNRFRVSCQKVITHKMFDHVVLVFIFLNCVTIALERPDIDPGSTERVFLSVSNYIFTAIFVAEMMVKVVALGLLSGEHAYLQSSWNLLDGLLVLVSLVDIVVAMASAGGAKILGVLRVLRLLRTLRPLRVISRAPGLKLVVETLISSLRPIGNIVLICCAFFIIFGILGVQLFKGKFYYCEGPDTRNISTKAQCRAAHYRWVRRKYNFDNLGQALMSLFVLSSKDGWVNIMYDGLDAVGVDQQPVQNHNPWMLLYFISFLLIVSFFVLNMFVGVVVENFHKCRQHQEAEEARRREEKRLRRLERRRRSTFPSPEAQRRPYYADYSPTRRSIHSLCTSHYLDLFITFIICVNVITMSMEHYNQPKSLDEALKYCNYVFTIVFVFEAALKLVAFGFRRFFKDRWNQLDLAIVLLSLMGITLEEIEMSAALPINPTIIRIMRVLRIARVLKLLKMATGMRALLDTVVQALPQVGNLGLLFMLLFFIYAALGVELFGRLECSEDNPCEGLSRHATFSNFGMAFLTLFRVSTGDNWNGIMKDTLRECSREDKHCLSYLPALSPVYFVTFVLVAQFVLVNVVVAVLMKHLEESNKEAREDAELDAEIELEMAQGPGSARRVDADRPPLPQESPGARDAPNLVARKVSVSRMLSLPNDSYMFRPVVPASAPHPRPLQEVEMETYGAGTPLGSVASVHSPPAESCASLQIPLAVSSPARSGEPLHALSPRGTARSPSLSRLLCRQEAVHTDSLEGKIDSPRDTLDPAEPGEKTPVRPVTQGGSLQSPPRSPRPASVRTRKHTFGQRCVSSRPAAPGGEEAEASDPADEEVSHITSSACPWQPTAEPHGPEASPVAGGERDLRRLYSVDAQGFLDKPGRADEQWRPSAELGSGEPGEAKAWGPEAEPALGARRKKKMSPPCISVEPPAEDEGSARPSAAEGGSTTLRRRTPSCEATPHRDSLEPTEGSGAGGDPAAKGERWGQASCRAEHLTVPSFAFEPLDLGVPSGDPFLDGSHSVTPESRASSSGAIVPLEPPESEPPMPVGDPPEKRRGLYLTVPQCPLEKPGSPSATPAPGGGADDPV
Sequence of Cav1.2 (voltage-dependent L-type calcium channel subunit alpha-1C) (P22002 whole entry, the tested form may be a part): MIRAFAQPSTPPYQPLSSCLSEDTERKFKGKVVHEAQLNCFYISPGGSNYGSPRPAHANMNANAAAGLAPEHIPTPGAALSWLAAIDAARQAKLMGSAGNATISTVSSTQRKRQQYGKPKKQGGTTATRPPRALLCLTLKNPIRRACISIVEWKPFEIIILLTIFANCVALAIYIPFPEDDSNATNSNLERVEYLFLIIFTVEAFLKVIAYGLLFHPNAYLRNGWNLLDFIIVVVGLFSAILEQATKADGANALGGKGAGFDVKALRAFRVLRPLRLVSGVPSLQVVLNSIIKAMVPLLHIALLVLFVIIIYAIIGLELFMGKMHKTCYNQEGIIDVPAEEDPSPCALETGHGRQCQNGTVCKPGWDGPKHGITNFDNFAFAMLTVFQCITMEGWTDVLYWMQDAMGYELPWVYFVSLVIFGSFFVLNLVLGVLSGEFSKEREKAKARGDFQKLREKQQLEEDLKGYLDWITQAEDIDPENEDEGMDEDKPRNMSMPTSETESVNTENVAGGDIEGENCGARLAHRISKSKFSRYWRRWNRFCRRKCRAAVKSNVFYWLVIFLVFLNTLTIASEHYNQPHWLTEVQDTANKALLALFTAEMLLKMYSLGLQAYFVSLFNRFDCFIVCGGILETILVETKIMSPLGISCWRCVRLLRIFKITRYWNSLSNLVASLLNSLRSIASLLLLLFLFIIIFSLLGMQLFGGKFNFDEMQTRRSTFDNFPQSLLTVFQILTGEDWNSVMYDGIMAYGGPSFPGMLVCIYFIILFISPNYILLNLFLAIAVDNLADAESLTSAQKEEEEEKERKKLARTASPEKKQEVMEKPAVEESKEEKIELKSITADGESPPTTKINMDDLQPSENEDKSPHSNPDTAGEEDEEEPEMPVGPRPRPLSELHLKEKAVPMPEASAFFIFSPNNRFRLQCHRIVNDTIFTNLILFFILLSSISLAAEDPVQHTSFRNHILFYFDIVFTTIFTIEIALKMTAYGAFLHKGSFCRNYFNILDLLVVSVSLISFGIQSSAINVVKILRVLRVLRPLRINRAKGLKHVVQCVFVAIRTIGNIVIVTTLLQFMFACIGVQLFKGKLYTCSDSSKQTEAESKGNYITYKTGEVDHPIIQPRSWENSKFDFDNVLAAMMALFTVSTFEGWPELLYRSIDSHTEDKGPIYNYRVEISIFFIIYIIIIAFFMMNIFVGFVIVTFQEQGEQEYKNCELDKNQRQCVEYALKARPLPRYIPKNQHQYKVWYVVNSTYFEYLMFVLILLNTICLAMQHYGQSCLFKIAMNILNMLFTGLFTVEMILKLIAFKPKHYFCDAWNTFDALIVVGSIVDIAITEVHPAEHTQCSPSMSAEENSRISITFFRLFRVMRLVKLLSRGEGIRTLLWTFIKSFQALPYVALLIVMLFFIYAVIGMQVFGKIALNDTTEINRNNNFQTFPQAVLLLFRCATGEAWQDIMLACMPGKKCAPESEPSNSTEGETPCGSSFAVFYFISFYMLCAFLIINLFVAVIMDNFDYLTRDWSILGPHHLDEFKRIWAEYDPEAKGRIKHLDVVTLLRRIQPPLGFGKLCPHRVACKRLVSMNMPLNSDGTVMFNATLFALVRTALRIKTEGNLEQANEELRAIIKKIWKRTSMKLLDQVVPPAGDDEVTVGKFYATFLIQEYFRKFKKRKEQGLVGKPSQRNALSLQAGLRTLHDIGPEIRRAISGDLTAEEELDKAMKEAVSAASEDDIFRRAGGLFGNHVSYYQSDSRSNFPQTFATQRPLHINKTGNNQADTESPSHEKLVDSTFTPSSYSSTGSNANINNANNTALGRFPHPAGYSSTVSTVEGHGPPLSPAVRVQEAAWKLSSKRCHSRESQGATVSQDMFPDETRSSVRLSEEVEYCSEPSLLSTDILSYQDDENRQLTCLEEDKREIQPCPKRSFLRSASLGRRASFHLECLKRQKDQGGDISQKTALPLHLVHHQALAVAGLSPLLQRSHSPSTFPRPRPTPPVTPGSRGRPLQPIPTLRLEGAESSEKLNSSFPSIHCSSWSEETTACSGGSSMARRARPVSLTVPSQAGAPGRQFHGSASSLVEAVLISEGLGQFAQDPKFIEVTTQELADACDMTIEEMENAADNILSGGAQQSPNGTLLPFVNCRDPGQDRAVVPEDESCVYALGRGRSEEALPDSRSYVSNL
Sequence of Voltage-dependent L-type calcium channel subunit alpha-1C (P22002 whole entry): as the sequence (P22002 whole entry, the tested form may be a part) above

Compound	inhibition [1]	inhibition at 10 µM [2] [%]	inhibition (INH) [3]	further results
CCOC(=O)C1=C(C)NC(=O)N(CCC(=O)NNS(=O)(=O)c2ccccc2)C1c1cccc([N+](=O)[O-])c1 (centres undefined)	50%	50		
CCOC(=O)C1=C(C)NC(=O)N(CC/C(=N/N(C(C)=O)C(C)=O)OC(C)=O)C1c1cccc([N+](=O)[O-])c1 (centres undefined)	inactive		Not Active	
CCOC(=O)C1=C(C)NC(=O)N(CCC(=O)N/N=C(/C)c2ccccc2)C1c1cccc([N+](=O)[O-])c1 (centres undefined)	70 to 95%	60 to 85		
CCOC(=O)C1=C(C)NC(=O)N(CCC(=O)N/N=C2/SCC(=O)N2c2ccccc2)C1c1cccc([N+](=O)[O-])c1 (centres undefined)	inactive		Not Active	
CCOC(=O)C1=C(C)NC(=O)N(CCc2nnc(Nc3ccccc3)s2)C1c1cccc([N+](=O)[O-])c1 (centres undefined)	70 to 95%		Not Active	
CCOC(=O)C/C(C)=N\NC(=O)CCN1C(=O)NC(C)=C(C(=O)OCC)C1c1cccc([N+](=O)[O-])c1 (centres undefined)	inactive		Not Active	
CCOC(=O)C1=C(C)NC(=O)N(CCC(=O)N/N=C(/C)CC(c2ccccc2)c2ccccc2)C1c1cccc([N+](=O)[O-])c1 (centres undefined)	70 to 95%	60 to 85		
CCOC(=O)C1=C(C)NC(=O)N(CCC(=O)N/N=C(/C)c2ccc(F)cc2)C1c1cccc([N+](=O)[O-])c1 (centres undefined)	70 to 95%	60 to 85		
CCOC(=O)C1=C(C)NC(=O)N(CCC(=O)N/N=C2/C(=O)Nc3ccccc32)C1c1cccc([N+](=O)[O-])c1 (centres undefined)	50%	50		
CCOC(=O)C1=C(C)NC(=O)N(CCC(=O)NNC(=S)Nc2ccccc2)C1c1cccc([N+](=O)[O-])c1 (centres undefined)	inactive		Not Active	
CCOC(=O)C1=C(C)NC(=O)N(CCc2nnc(Nc3ccccc3)o2)C1c1cccc([N+](=O)[O-])c1 (centres undefined)	70 to 95%		Not Active	
CCOC(=O)C1=C(C)NC(=O)N(CCC(=O)N/N=C2/SCC(=O)N2c2ccc(C)cc2)C1c1cccc([N+](=O)[O-])c1 (centres undefined)	70 to 95%			
CCOC(=O)C1=C(C)NC(=O)N(CCC(=O)n2nc(C)cc2C)C1c1cccc([N+](=O)[O-])c1 (centres undefined)	inactive		Not Active	
CCOC(=O)C1=C(C)NC(=O)N(CCC(=O)NNC(=S)NC(c2ccccc2)c2ccccc2)C1c1cccc([N+](=O)[O-])c1 (centres undefined)	70 to 95%		Not Active	Activity (Mus musculus [4]): Active; MED (Mus musculus [5]): 1 µg; V1/2 [6]: -30.6 mV; TIME [7]: 0.133 to 0.167 h; inhibition [8]: 7.64%; pIC50 [9]: 6.47; Activity [10]: -51.2 mV
CCOC(=O)C1=C(C)NC(=O)N(CCC(=O)N/N=c2\scc(-c3ccc(F)cc3)n2-c2ccccc2)C1c1cccc([N+](=O)[O-])c1 (centres undefined)	inactive		Not Active	
CCOC(=O)C1=C(C)NC(=O)N(CCC(=O)N/N=C/C(c2ccccc2)c2ccccc2)C1c1cccc([N+](=O)[O-])c1 (centres undefined)	70 to 95%	60 to 85		
CCOC(=O)C1=C(C)NC(=O)N(CCC(=O)N/N=C/c2ccc(F)cc2)C1c1cccc([N+](=O)[O-])c1 (centres undefined)	70 to 95%	60 to 85		
CCOC(=O)C1=C(C)NC(=O)N(CCC(=O)N/N=C\C=C\c2ccccc2)C1c1cccc([N+](=O)[O-])c1 (centres undefined)	70 to 95%	60 to 85		
CCOC(=O)C1=C(C)NC(=O)N(CCC(=O)N/N=C/c2ccccc2)C1c1cccc([N+](=O)[O-])c1 (centres undefined)	70 to 95%	60 to 85		Activity [11]: -48.8 mV; Activity (Mus musculus [5]): Dose-dependent effect; MED (Mus musculus [5]): 3 µg; Activity (Mus musculus [12]): Active; TIME [13]: 0.133 to 0.167 h; inhibition [8]: 31.9%; pIC50 [9]: 5.47; V1/2 [14]: -29.3 mV
CCOC(=O)C1=C(C)NC(=O)N(CCC(=O)N/N=C(/C)C(c2ccccc2)c2ccccc2)C1c1cccc([N+](=O)[O-])c1 (centres undefined)	inactive		Not Active	
